From article PMC6001286 (Advanced biosystems, 2017)
Starred links: 1 amine or outer side, 2 acyl side, 3 side chain; linkers in the order of their positions; H or OH if unused. Positions of bridges follow the written chain, without caps; N, C: chain ends. Non-standard residues stand in square brackets, D forms with d. Primed or numbered codes have the meaning given here. *: point of attachment. PEG2′ = PEG2 (Ebes) spacer between FITC and the peptide N-terminus, O=C(CCC(=O)[*:2])NCCOCCOCCN[*:1]; FITC = O=C1OC2(c3ccc(O)cc3Oc3cc(O)ccc32)c2ccc(NC(=S)*)cc21; Phe(3,5-F2) = N[C@@H](Cc1cc(F)cc(F)c1)C(=O)O; Hyp = O=C(O)[C@@H]1C[C@@H](O)CN1

Legend:
[1] = on-bead flow cytometry binding to healthy plasma exosomes; set-up: species or system human; details: exosomes isolated by ultracentrifugation
How it was run: (§1)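 Exosomes were isolated by ultracentrifugation: Jurkat EV-depleted culture supernatant, or whole plasma from three healthy donors. Spins were 300 × g, 2,000 × g and 10,000 × g, then twice 100,000 × g for 2 hr at 4°C. Exosomes (10 μg protein) were labeled overnight with FITC-PEG peptide or scrambled analogue (1 μL of 5 mM). Free peptide was removed by 3000 Da spin column. Samples were adsorbed to 3.9 μm aldehyde/sulfate latex beads for flow cytometry. Triplicates, ≥10,000 beads each.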

[2] = on-bead flow cytometry binding to Jurkat exosomes; set-up: species or system human; details: α4β1-expressing, data not shown
How it was run: as §1

[3] = tested on: Jurkat tumor cells; assay: flow cytometry binding to Jurkat cells; format: cell-based, human; details: α4β1-expressing; data not shown
How it was run: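 Jurkat cells were grown in RPMI 1640 with 10% FBS and penicillin/streptomycin (37°C, 5% CO2). Cells were incubated 30 min in 3% FBS/PBS with FITC-PEG-labeled peptide or scrambled analogue at 1 μM; anti-α3-FITC was used at 1 μg per million cells. Cells were washed thrice and resuspended in 3% FBS with 1% sodium azide. Three replicates, ≥10,000 gated cells each.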

Substance | binding to healthy human plasma exosomes [1] | binding to Jurkat exosomes [2] | binding to Jurkat cells [3]
[cGd-Hyp-Phe(3,5-diF)-G-NcR] (disulfide) [scr-LXY30] | limited binding | – | –
scr-LXY30-Fl: scr-LXY30 labeled with fluorescein isothiocyanate dye via PEG2 spacer at the peptide N-terminus ({FITC-PEG2′}-[dC]G[dD][Hyp][Phe(3,5-F2)]GN[dC]R-NH2; disulfide 1-8) | did not exhibit significant binding | minimal extent | minimal extent
